{"source": "paper PMC4593655", "about": "(Bioorganic & medicinal chemistry, 2015)", "key": {"[1]": {"test_system": "NCI full panel of 60 cell lines", "test": "NCI 5-dose assay, full panel overview", "format": "cell-based, human", "conditions": "for CC50: Homo sapiens, 60 cell, read-out: pLC50 MG_MID (converted); for cytotoxicity in NCI screen: in words; for pTGI MG_MID: mean graph midpoint over all tested cell lines; for pTGI No. giving positive results: number of cell lines for which TGI ≤100 μM; for cellular lines with 50% growth inhibition at submicromolar concentrations: number of cell lines of those tested", "procedure,_shortened": "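Five-dose NCI standard protocol screen of test compound against 60 human tumour lines from nine cancer types. pGI₅₀, pTGI and pLC₅₀ are −log molar concentrations giving 50% net growth inhibition, total growth inhibition and 50% net cell death. MG_MID is the arithmetic mean over all tested lines. Counts give the lines with each value ≤100 μM. Where an effect was not reached, the highest tested concentration was used.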"}, "purified tubulin": {"test_system": "purified tubulin", "test": "Assembly of purified tubulin", "format": "biochemical", "conditions": "data not presented"}, "tubulin": {"test_system": "tubulin", "test": "Inhibition of colchicine binding to tubulin", "conditions": "data not presented"}, "pro-caspase 6": {"test_system": "pro-caspase 6", "test": "Western blotting analysis of pro-caspase 6", "format": "cell-based, human", "conditions": "K562, 10 μM, 48 h", "procedure,_shortened": "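K562 cells were seeded at 1.5 × 10⁵/well and treated 48 h with 10 μM test compound. Lysate protein was measured by Lowry assay, run on SDS-PAGE and transferred to nitrocellulose. Pro-caspase 3 and 6 were detected with specific alkaline phosphatase-conjugated antibodies. Loading was checked by Ponceau red and β-actin immunoblot, and bands were quantified by densitometry. Blots are representative of at least three experiments.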"}, "K562 cells [2]": {"test_system": "K562 cells", "test": "Annexin V-FITC/PI staining flow cytometry", "format": "cell-based, human", "conditions": "10 μM, 24 h", "procedure,_shortened": "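K562 cells were grown in RPMI 1640 with 5% FBS and antibiotics at 37 °C in 5% CO₂, then exposed to test compound for 24 h. Cells were harvested, centrifuged at 800 rpm for 10 min and washed in PBS. 10⁵ cells per sample were stained with annexin V-FITC plus PI for 15 min in the dark. Flow cytometry read FL1 (530 nm) and FL3 (>575 nm) over 10,000 events. Areas: C1 necrotic, C2 late apoptotic, C3 viable, C4 early apoptotic.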"}, "K562 cells [3]": {"test_system": "K562 cells", "test": "Cell morphology under light microscopy", "format": "cell-based, human", "conditions": "K562, 48 h, 10 and 25 μM", "procedure,_shortened": "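K562 cells, cultured in medium with 5% FBS, 100 U/mL penicillin and 100 μg/mL streptomycin at 37 °C under 5% CO₂, were seeded at 8 × 10³/well and exposed to test compound for 48 h alongside untreated control. Morphology was then examined by light microscopy at 200× magnification.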"}, "K562 cells [4]": {"test_system": "K562 cells", "test": "Hoechst 33342 nuclear staining, fluorescence microscopy", "format": "cell-based, human", "conditions": "10 μM, 48 h", "procedure,_shortened": "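K562 cells were plated at 8 × 10³/well on poly-D-lysine-coated plates and left to adhere overnight. They were prestained with Hoechst 33342 in medium for 30 min, washed with PBS and resuspended in medium, then given test compound or vehicle for 48 h.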"}}, "data": [{"smiles": "NC(=O)c1cc(Cl)ccc1NC(=O)COc1ccccc1", "note": "[Compound 17f, 5-Chloro-2-(2-phenoxyacetamido)benzamide]", "values": [{"measurement": "CC50", "setting": "[1]", "result": "> 100", "unit": "µM"}, {"measurement": "cytotoxicity in NCI screen", "setting": "[1]", "result": "low cytotoxicity"}, {"measurement": "pTGI MG_MID", "setting": "[1]", "result": 4.14}, {"measurement": "pTGI No. giving positive results", "setting": "[1]", "result": 10}, {"measurement": "cellular lines with 50% growth inhibition at submicromolar concentrations", "setting": "[1]", "result": "3 of 57"}, {"measurement": "effects on the assembly of purified tubulin", "setting": "purified tubulin", "result": "negligible effects"}, {"measurement": "inhibition of colchicine binding to tubulin", "setting": "tubulin", "result": "negligible effects"}]}, {"smiles": "NC(=O)c1cc(I)ccc1NC(=O)COc1ccccc1", "note": "[Compound 17j, 5-Iodo-2-(2-phenoxyacetamido)benzamide]", "values": [{"measurement": "CC50", "setting": "[1]", "result": "> 89.1", "unit": "µM"}, {"measurement": "cytotoxicity in NCI screen", "setting": "[1]", "result": "low cytotoxicity"}, {"measurement": "pTGI MG_MID", "setting": "[1]", "result": 4.45}, {"measurement": "pTGI No. giving positive results", "setting": "[1]", "result": 25}, {"measurement": "cellular lines with 50% growth inhibition at submicromolar concentrations", "setting": "[1]", "result": "44 of 56"}, {"measurement": "effects on the assembly of purified tubulin", "setting": "purified tubulin", "result": "negligible effects"}, {"measurement": "reduction in the level of pro-caspase 6", "setting": "pro-caspase 6", "result": "−20", "unit": "%"}, {"measurement": "necrotic cells", "setting": "K562 cells [2]", "result": "no necrotic cells were detected"}, {"measurement": "morphological changes", "setting": "K562 cells [3]", "result": "remarkable reduction in cell number and cell size"}, {"measurement": "inhibition of colchicine binding to tubulin", "setting": "tubulin", "result": "negligible effects"}, {"measurement": "nuclear morphology typical of apoptosis", "setting": "K562 cells [4]", "result": "chromatin condensation and nuclear fragmentation"}]}, {"smiles": "COc1ccc(NC(=O)COc2ccccc2)c(C(N)=O)c1", "note": "[Compound 17r, 5-Methoxy-2-(2-phenoxyacetamido)benzamide]", "values": [{"measurement": "CC50", "setting": "[1]", "result": "> 97.7", "unit": "µM"}, {"measurement": "cytotoxicity in NCI screen", "setting": "[1]", "result": "low cytotoxicity"}, {"measurement": "pTGI MG_MID", "setting": "[1]", "result": 4.31}, {"measurement": "pTGI No. giving positive results", "setting": "[1]", "result": 25}, {"measurement": "cellular lines with 50% growth inhibition at submicromolar concentrations", "setting": "[1]", "result": "30 of 56"}, {"measurement": "effects on the assembly of purified tubulin", "setting": "purified tubulin", "result": "negligible effects"}, {"measurement": "inhibition of colchicine binding to tubulin", "setting": "tubulin", "result": "negligible effects"}]}, {"smiles": "COc1cc(NC(=O)COc2ccccc2)c(C(N)=O)cc1OC", "note": "[Compound 17u, 4,5-Dimethoxy-2-(2-phenoxyacetamido)benzamide]", "values": [{"measurement": "CC50", "setting": "[1]", "result": "> 93.3", "unit": "µM"}, {"measurement": "cytotoxicity in NCI screen", "setting": "[1]", "result": "low cytotoxicity"}, {"measurement": "pTGI MG_MID", "setting": "[1]", "result": 4.31}, {"measurement": "pTGI No. giving positive results", "setting": "[1]", "result": 23}, {"measurement": "cellular lines with 50% growth inhibition at submicromolar concentrations", "setting": "[1]", "result": "26 of 58"}, {"measurement": "effects on the assembly of purified tubulin", "setting": "purified tubulin", "result": "negligible effects"}, {"measurement": "reduction in the level of pro-caspase 6", "setting": "pro-caspase 6", "result": "−50", "unit": "%"}, {"measurement": "morphological changes", "setting": "K562 cells [3]", "result": "remarkable reduction in cell number and cell size"}, {"measurement": "inhibition of colchicine binding to tubulin", "setting": "tubulin", "result": "negligible effects"}, {"measurement": "nuclear morphology typical of apoptosis", "setting": "K562 cells [4]", "result": "chromatin condensation and nuclear fragmentation"}]}]}
